Measured values from ChEMBL document CHEMBL4229456, “Salicylic Acid Derivatives Inhibit Oxalate Production in Mouse Hepatocytes with Primary Hyperoxaluria Type 1” (J Med Chem, 2018).
Calls of active or inactive are those of the source. The rule behind the calls is not given here.

Key:
[1] = molecular target: T1, 2-Hydroxyacid oxidase 1 (Mus musculus) (UniProt Q9WU19); test: Inhibition of glycolate oxidase in C57BL/6 Agxt1-/- mouse hepatocytes using glycolate as substrate assessed as reduction in oxalate production at 12.5 uM after 48 hrs post treatment relative to control; type: cell-based
T1 sequence (whole entry): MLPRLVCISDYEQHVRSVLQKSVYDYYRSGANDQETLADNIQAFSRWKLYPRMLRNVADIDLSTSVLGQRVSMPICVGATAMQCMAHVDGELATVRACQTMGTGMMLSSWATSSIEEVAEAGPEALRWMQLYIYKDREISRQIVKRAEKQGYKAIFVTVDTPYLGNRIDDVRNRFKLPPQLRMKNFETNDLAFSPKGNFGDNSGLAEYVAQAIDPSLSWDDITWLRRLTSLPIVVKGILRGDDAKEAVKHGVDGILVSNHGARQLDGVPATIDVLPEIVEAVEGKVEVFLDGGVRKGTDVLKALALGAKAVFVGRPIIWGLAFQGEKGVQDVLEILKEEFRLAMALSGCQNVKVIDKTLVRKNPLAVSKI
Summary of the method: (§1)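 Agxt1-/- primary hepatocytes (3.0x10^5 cells/well), serum-free Williams E with 5 mM glycolate, treated at the stated concentrations. Medium oxalate quantified at the stated time by oxalate oxidase kit (H2O2/HRP, MBTH and DMAB, 595 nm) and expressed relative to control.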

2-Hydroxyacid oxidase 1 [2] = molecular target: T2, 2-Hydroxyacid oxidase 1 (Mus musculus, UniProt Q9WU19); test: Inhibition of mouse recombinant glycolate oxidase expressed in Escherichia coli using glycolate as substrate by Dixon plot and Cornish-Bowden plot analysis
T2 sequence (Q9WU19 whole entry): T1 sequence (whole entry)
Summary of the method: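 Recombinant mGO held at constant enzyme concentration and tested with increasing inhibitor at several glycolate concentrations in the HRP/DCIP 515 nm assay. Inhibition type read from Cornish-Bowden and Dixon plots; Ki taken as the intersection of the lines.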

[3] = molecular target: T1, 2-Hydroxyacid oxidase 1 (Mus musculus); test: Potency index, ratio of EC50 for CCPST to EC50 for test compound for inhibition of glycolate oxidase in C57BL/6 Agxt1-/- mouse hepatocytes using glycolate as substrate assessed as reduction in oxalate production after 24 hrs; type: cell-based
[4] = molecular target: T1, 2-Hydroxyacid oxidase 1 (Mus musculus); test: Inhibition of glycolate oxidase in C57BL/6 Agxt1-/- mouse hepatocytes using glycolate as substrate assessed as relative oxalate level at 10 uM after 24 hrs; type: cell-based
Summary of the method: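 Primary Agxt1-/- mouse hepatocytes in 6-well plates, serum-free Williams E with 5 mM glycolate, treated with 10 µM compound. Excreted oxalate measured 24 h later by oxalate oxidase–HRP colorimetric kit (595 nm) and expressed relative to untreated control. Mean ± SD, n = 3, one-way ANOVA.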

Hepatocyte [5] = test: Cytotoxicity against C57BL/6 Agxt1-/- mouse hepatocytes after 24 to 48 hrs by Celltiter reagent based assay; type: cell-based
Summary of the method: (§2)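 Agxt1-/- hepatocytes (male C57BL/6, collagenase perfusion) seeded at 1.0x10^4 cells/well in 96-well plates and given the same compound concentrations as the 6-well oxalate cultures. At each time point, CellTiter 96 AQueous One reagent was added and incubated 2 h at 37°C, 5% CO2, with absorbance read at 493 nm.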

2-Hydroxyacid oxidase 1 [6] = molecular target: T2, 2-Hydroxyacid oxidase 1; test: Inhibition of glycolate oxidase in C57BL/6 Agxt1-/- mouse hepatocytes using glycolate as substrate assessed as reduction in oxalate production after 48 hrs; type: cell-based
Summary of the method: (§3)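 Agxt1-/- hepatocytes from male C57BL/6 mice, 3.0x10^5 cells/well, in Williams E with 5% FBS and insulin/hydrocortisone. After 5 h, switched to serum-free medium and treated across a dose range with 5 mM glycolate. Medium harvested at 24, 48 and 72 h; oxalate measured by oxalate oxidase/HRP kit (MBTH/DMAB dye, 595 nm). EC50 from nonlinear regression of log concentration.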

2-Hydroxyacid oxidase 1 [7] = molecular target: T2, 2-Hydroxyacid oxidase 1; test: Inhibition of mouse recombinant glycolate oxidase expressed in Escherichia coli using glycolate as substrate by sulfonated DCIP dye-based assay
Summary of the method: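 Purified recombinant mGO (10 µL at 0.1 µg/µL) with saturating glycolate (22.2 mM) in 50 mM potassium phosphate pH 7. Compound at 0.2 µM–0.2 mM; H2O2 detected by HRP-coupled sulfonated DCIP/4-aminoantipyrine dye at 515 nm. IC50 from nonlinear dose-response fitting.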

[8] = Half life in mouse liver microsomes at 2 uM in presence of NADPH by LC-HRMS method; type: ADME, microsome
[9] = molecular target: T1, 2-Hydroxyacid oxidase 1 (Mus musculus); test: Inhibition of glycolate oxidase in C57BL/6 Agxt1-/- mouse hepatocytes using glycolate as substrate assessed as reduction in oxalate production at 6.25 uM after 24 hrs post treatment relative to control; type: cell-based; summary of the method: as §1
2-Hydroxyacid oxidase 1 [10] = molecular target: T2, 2-Hydroxyacid oxidase 1; test: Inhibition of glycolate oxidase in C57BL/6 Agxt1-/- mouse hepatocytes using glycolate as substrate assessed as reduction in oxalate production after 24 hrs; type: cell-based; summary of the method: as §3
[11] = molecular target: T1, 2-Hydroxyacid oxidase 1 (Mus musculus); test: Inhibition of mouse recombinant glycolate oxidase expressed in Escherichia coli at 25 uM using glycolate as substrate after 1 min by sulfonated DCIP dye-based assay relative to control
2-Hydroxyacid oxidase 1 [12] = molecular target: T2, 2-Hydroxyacid oxidase 1; test: Inhibition of glycolate oxidase in C57BL/6 Agxt1-/- mouse hepatocytes using glycolate as substrate assessed as reduction in oxalate production after 72 hrs; type: cell-based; summary of the method: as §3
[13] = molecular target: T1, 2-Hydroxyacid oxidase 1 (Mus musculus); test: Inhibition of glycolate oxidase in C57BL/6 Agxt1-/- mouse hepatocytes using glycolate as substrate assessed as reduction in oxalate production at 12.5 uM after 24 hrs post treatment relative to control; type: cell-based; summary of the method: as §1
[14] = molecular target: T1, 2-Hydroxyacid oxidase 1 (Mus musculus); test: Potency index, ratio of EC50 for CCPST to EC50 for test compound for inhibition of glycolate oxidase in C57BL/6 Agxt1-/- mouse hepatocytes using glycolate as substrate assessed as reduction in oxalate production after 24 to 72 hrs; type: cell-based
[15] = Drug metabolism in mouse liver microsomes assessed as metabolite formation at 2 uM in presence of NADPH after 60 mins by LC-HRMS method; type: ADME, microsome; details: 1 h
Armoracia rusticana = test: Inhibition of horseradish peroxidase at 20 uM after 1 min by sulfonated-DCIP dye based assay
Summary of the method: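 HRP counter-screen without mGO or glycolate: H2O2 (10 µL of 1:10 000) with HRP, sulfonated DCIP and 4-aminoantipyrine under mGO assay conditions, compound added from 1 mM DMSO stock. Absorbance read at 515 nm after 1 min, compared with an H2O2 standard curve. Run in duplicate.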

[16] = molecular target: T1, 2-Hydroxyacid oxidase 1 (Mus musculus); test: Inhibition of glycolate oxidase in C57BL/6 Agxt1-/- mouse hepatocytes using glycolate as substrate assessed as reduction in oxalate production at 5 uM after 72 hrs post treatment; type: cell-based; summary of the method: as §1
Hepatocyte [17] = test: Cytotoxicity against C57BL/6 Agxt1-/- mouse hepatocytes at 80 uM after 24 to 48 hrs by Celltiter reagent based assay; type: cell-based; summary of the method: as §2
[18] = molecular target: T1, 2-Hydroxyacid oxidase 1 (Mus musculus); test: Inhibition of glycolate oxidase in C57BL/6 Agxt1-/- mouse hepatocytes using glycolate as substrate assessed as reduction in oxalate production at 2.5 uM after 24 hrs post treatment relative to control; type: cell-based; summary of the method: as §1
[19] = Activity against horseradish peroxidase by oxalate detection based assay

| inhibition [1] | Ki (2-Hydroxyacid oxidase 1 [2]) | Ratio EC50 [3] | fold change (FC) [4] | EC50 (2-Hydroxyacid oxidase 1 [6]) | IC50 (2-Hydroxyacid oxidase 1 [7]) | half-life at 2 µM [8] | inhibition [9] | EC50 (2-Hydroxyacid oxidase 1 [10]) | inhibition [11] | EC50 (2-Hydroxyacid oxidase 1 [12]) | inhibition [13] | Ratio EC50 [14] | Drug metabolism [15] | inhibition (Armoracia rusticana) | inhibition [16] | inhibition [18] | EC50 [19] | SMILES | Activity (Hepatocyte [5]) | Activity (Hepatocyte [17]) |
| --- | --- | --- | --- | --- | --- | --- | --- | --- | --- | --- | --- | --- | --- | --- | --- | --- | --- | --- | --- | --- |
| 62.3% | 47.2 µM | 5 | 0 | 8.36 µM | 38.2 µM | 13.3 min | 67.3% | 3.45 µM | 42.7% | 11.2 µM | 106% | 7 |  |  |  |  |  | O=Cc1ccc(-c2ccc(O)c(C(=O)O)c2)o1 | Non-Toxic |  |
|  |  |  | 0 | 7.88 µM |  | 61.9 min |  | 3.59 µM |  | 9.2 µM |  | 7 | Metabolite_Notdetected | 12.6% | Active | 26.5% | 18 µM | O=C(O)c1cc(-c2ccco2)ccc1O |  | Toxic |
